An excerpt weighted towards active compounds, which were near 2.2% of everything screened.
Biofilm kill mix – clotrimazole potentiators killing C. albicans biofilm, primary screen, 4-compound mixtures. C. albicans biofilm persisters + clotrimazole, fluorescence viability; primary screen in compound mixtures of four per well. inhibition, % at 7.6 µM. 120,000 compounds, 0.02% hits;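 active means inhibition above 30.3% in the primary screen of four-compound pools, then above 30% when the compound was retested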;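 further: compounds exposed to preformed 24 h biofilms for 48 h; 0% = untreated biofilm control and 100% = clotrimazole plus chlorhexidine kill blank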
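Probe or stimulus – Clotrimazole 50 µg/mL co-treatment · System – C. albicans biofilms · Schedule – 24 h biofilm formation, then 48 h compound exposure, 37 °C · Evaluation – percent inhibition of biofilm viability · Technique – 2-h Alamar Blue fluorescence, 535/590 nm excitation/emission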
14-3-3 Bad PPI – inhibitors of 14-3-3 zeta/Bad binding, primary screen, biochemical, TR-FRET, bovine 14-3-3 zeta. AID 781, 2007. inhibition, % at 21.7 µM. 14-3-3 protein zeta/delta (Bos taurus), P63103. 220,000 compounds, 0.71% hits. TR-FRET 14-3-3zeta/Dy647-pBad peptide displacement, 1 h;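 active means inhibition above about 70%, limit read from the data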;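 further: 0% = full 14-3-3 plus peptide FRET controls and 100% = background without 14-3-3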
Target sequence (P63103 whole entry, looked up): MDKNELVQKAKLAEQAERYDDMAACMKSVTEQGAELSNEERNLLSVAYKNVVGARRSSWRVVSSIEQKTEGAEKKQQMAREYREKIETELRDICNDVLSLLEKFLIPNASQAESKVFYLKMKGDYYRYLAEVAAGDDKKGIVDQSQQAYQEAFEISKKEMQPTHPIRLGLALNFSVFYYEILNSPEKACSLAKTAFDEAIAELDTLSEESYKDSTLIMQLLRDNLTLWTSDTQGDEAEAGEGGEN
Hck-Nef inh – inhibitors of Nef-activated human Hck kinase, primary screen, biochemical, Z-Lyte FRET, 384-well, Hck-YEEI | Tyrosine-protein kinase HCK (Homo sapiens), P08631 | Recombinant Hck-YEEI plus Nef, Z-Lyte FRET kinase assay | inhibition, % at 20 µM | 220,000 compounds, 0.68% hits | AID 463187, 2010;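 active means Hck-Nef kinase inhibition above about 50%, limit read from the data; inactive means inhibition below that limit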;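 further: 0% = DMSO with Hck plus Nef and 100% = Hck alone without Nef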
PERK inh – block of dimerizer-induced PERK translation repression, primary screen, PERK inhibitor project, CHO PERK-DD cells, SEAP luminescence, HTS; CHO PERK-DD fusion, SEAP luminescence translation reporter; 220,000 compounds, 0.17% hits; AID 1416, 2008; inhibition, % at 5.6 µM; Eukaryotic translation initiation factor 2-alpha kinase 3 (Homo sapiens), Q9NZJ5;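 active means inhibition above the mean inhibition of all tested compounds plus 3 SD, set separately per screening campaign, cut at about 2.9% in these data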;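 further: PERK kinase domain activated by AP20187 dimerizer at 100 nM; 0% = DMSO with dimerizer and 100% = rapamycin at 8.4 µM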
eIF4E 4G PPI – eIF4E–eIF4G protein interaction inhibitors, primary screen, biochemical, uHTS, TR-FRET, eIF4GI fragment; 220,000 compounds, 0.37% hits; AID 782, 2007; TR-FRET eIF4E-eIF4GI(517-606) binding, 2 h; inhibition, % at 21.7 µM;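 active means inhibition above about 30%, limit read from the data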;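 further: 0% = full FRET control wells and 100% = background wells lacking eIF4GI fragment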
p97 inhibitor – inhibitors of human p97 ATPase, primary screen, biochemical. 220,000 compounds, 0.42% hits. inhibition, % at 8 µM. recombinant p97 ATPase, Kinase-Glo ATP luminescence, 3 h; in the data active means inhibition above about 15%;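 further: 0% = DMSO vehicle and 100% = wells lacking enzyme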
Starred values were filed as active, the others as inactive; . = no result shown; ! = not confirmed by another sample; [ ] = remark or other dose.

SMILES	Biofilm kill mix	14-3-3 Bad PPI	Hck-Nef inh	PERK inh	eIF4E 4G PPI	p97 inhibitor
COc1cccc(C(=O)N2CCN(Cc3ccccc3C(F)(F)F)CC2)c1	.	74*	-1	0	-1	-4
N=c1oc2cc(O)ccc2cc1C(=O)Nc1ccccn1	9	6	115*	0	2	0
CCc1cccc(N(C(=O)c2csnn2)C(C(=O)NC(C)(C)C)c2ccncc2)c1 (stereo not drawn)	11	-4	18	0	-1	2
O=C(Nc1nonc1NC(=O)c1cccs1)c1cccs1	7	-6	12	0	-2	5
COc1cc(NC(=O)Cn2ccsc2=N)cc(OC)c1	17	11	7	1	2	-3
Cc1c2cc(O)c(=O)cc-2oc2cc(O)c(O)cc12	19	93*	40	1	35*![fluorescence artefact?]	29*
Cc1cc(NC(=O)CSc2nnc(-c3ccncc3)n2C)n(-c2ccccc2)n1	16	-1	-10	2	-1	5
O=C(O)C1Nc2c(O)cc(Cl)c([N+](=O)[O-])c2C2C=CCC12 (stereo not drawn)	10	97*	70*	1	78*	54*
COc1cc(NC(=O)c2cccs2)c(C(=O)OCC(=O)NC(=O)NC(C)(C)C)cc1OC	.	3	-22	-1	3	-4
CN1CCN(NC(=O)c2ccc(Cl)c(S(=O)(=O)Nc3ccc(Cl)cc3)c2)CC1	-3	-1	0	-1	3	4
COc1ccc2[nH]c(=O)c(CN(CCN3CCCC3)C(=O)Nc3ccccc3Cl)cc2c1	.	-8	.	.	58*	.
CCCOc1ccccc1C1C(C(=O)OC)=CN(C(C)C)C=C1C(=O)OC	.	-15	68*	0	4	4
S=C(NCc1ccco1)Nc1cccc(Cl)c1Cl	20	-4	21	2	-5	8
O=C1c2cccnc2C(Nc2ccc(F)c(Cl)c2)N1Cc1cccs1 (stereo not drawn)	18	26	25	0	-1	-2
Cc1ccc(NC(=S)NC(CO)C(O)c2ccc([N+](=O)[O-])cc2)cc1 (stereo not drawn)	11	-1	-6	0	2	3
CC(C)(C)NC(=O)c1ccc(NC(=O)CSc2ccccc2)cc1	15	-10	-15	0	-4	0
Cc1cc(NC(=O)c2noc3c2CCc2ccccc2-3)n(-c2ccccc2)n1	.	15	1	0	76*[fluorescence artefact?]	-3
O=C(Nc1ccccc1Cl)C1CCCN(S(=O)(=O)c2ccc(F)cc2)C1 (stereo not drawn)	.	77*	3	0	0	1
CC(C)(C)c1ccc(-c2nnc(SCC(=O)c3ccc4c(c3)OCCO4)o2)cc1	.	87*	0	0	4	-3
Cc1cc(NC(=NC2CC2)c2ccccc2F)n(-c2ccccc2)n1	17	-4	-3	-1	0	-3
Cc1nc(CC(=O)N/N=C/c2ccc(OCC(=O)O)cc2)cs1	14	13	25	2	-5	6
CCCCc1cc(=O)oc2cc(O)ccc12	11	-5	115*	1	4	5
O=C(C#Cc1ccccc1)c1cccc([N+](=O)[O-])c1	.	-9	-1	0	2	15*
O=C(CSc1nc2scc(-c3ccco3)c2c(=O)n1-c1ccccc1)N1CCOCC1	.	-12	5	0	-2	4
Cc1ccc(NC(=O)c2cc3c(=O)oc4ccc(C)cc4c3s2)nc1	15	78*	44	0	-3	2
CC(=O)C1C(c2ccc(F)cc2)c2c(noc2C)CC1(C)O (stereo not drawn)	18	3	9	0	96*	5
Cc1ccc(S(=O)(=O)c2c(N)n(-c3ccccc3)c3nc4ccccc4nc23)cc1	2	7	18	0	4	1

High-throughput results from PubChem.
